# Measured values published in ChEMBL document CHEMBL1240414, “Synthesis and anticonvulsant activity of new 6-methyl-1-substituted-4,6-diazaspiro[2.4]heptane-5,7-diones” (Eur J Med Chem, 2010).
# Activity calls are given as the source filed them.
# Tests used:
# [1] = system: Mus musculus; test: Anticonvulsant activity in Kunming mouse assessed as protection against maximal electroshock-induced seizures at 30 mg/kg, ip after 0.5 hrs; type: functional, organism-based; design: dose 30 mg/kg
# [2] = system: Mus musculus; test: Anticonvulsant activity in Kunming mouse assessed as protection against maximal electroshock-induced seizures at 100 mg/kg, ip after 4 hrs; type: functional, organism-based; design: dose 100 mg/kg
# [3] = system: Mus musculus; test: Anticonvulsant activity in Kunming mouse assessed as protection against maximal electroshock-induced seizures at 300 mg/kg, ip after 4 hrs; type: functional, organism-based; design: dose 300 mg/kg
# [4] = system: Mus musculus; test: Anticonvulsant activity in Kunming mouse assessed as protection against subcutaneous pentylenetetrazole-induced seizures at 30 mg/kg, ip after 0.5 hrs; type: functional, organism-based; design: dose 30 mg/kg
# How it was run: (§1)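 Male Kunming mice (20 ± 2.0 g) received the compound ip as a suspension in 0.5% methylcellulose at 30, 100 or 300 mg/kg, one to four mice per dose. Pentylenetetrazole in 0.9% saline was given sc at 0.5 h and 4.0 h after dosing. Protection meant no threshold seizure (one clonic spasm episode of at least 5 s). Scored as protected/tested.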
# [5] = system: Mus musculus; test: Anticonvulsant activity in Kunming mouse assessed as protection against subcutaneous pentylenetetrazole-induced seizures at 100 mg/kg, ip after 0.5 hrs; type: functional, organism-based; design: dose 100 mg/kg; how it was run: as §1
# [6] = system: Mus musculus; test: Anticonvulsant activity in Kunming mouse assessed as protection against subcutaneous pentylenetetrazole-induced seizures at 300 mg/kg, ip after 0.5 hrs; type: functional, organism-based; design: dose 300 mg/kg; how it was run: as §1
# [7] = system: Mus musculus; test: Anticonvulsant activity in Kunming mouse assessed as protection against subcutaneous pentylenetetrazole-induced seizures at 30 mg/kg, ip after 4 hrs; type: functional, organism-based; design: dose 30 mg/kg; how it was run: as §1
# [8] = system: Mus musculus; test: Neurotoxicity in Kunming mouse assessed as minimum motor impairment at 30 mg/kg, ip after 0.5 hrs by rotarod test; type: toxicity, organism-based; design: dose 30 mg/kg, route intraperitoneal; settings: in vivo
# How it was run: (§2)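 Rotorod neurotoxicity in male Kunming mice (20 ± 2.0 g) given ip doses of 30, 100 or 300 mg/kg as a suspension in 0.5% methylcellulose, one to four mice per dose. Motor impairment was examined at 0.5 h and 4.0 h after injection. Reported as number of animals showing toxicity/number tested.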
# [9] = system: Mus musculus; test: Neurotoxicity in Kunming mouse assessed as minimum motor impairment at 100 mg/kg, ip after 0.5 hrs by rotarod test; type: toxicity, organism-based; design: dose 100 mg/kg, route intraperitoneal; settings: in vivo; how it was run: as §2
# [10] = system: Mus musculus; test: Neurotoxicity in Kunming mouse assessed as minimum motor impairment at 300 mg/kg, ip after 0.5 hrs by rotarod test; type: toxicity, organism-based; design: dose 300 mg/kg, route intraperitoneal; settings: in vivo; how it was run: as §2
# [11] = system: Mus musculus; test: Neurotoxicity in Kunming mouse assessed as minimum motor impairment at 30 mg/kg, ip after 4 hrs by rotarod test; type: toxicity, organism-based; design: dose 30 mg/kg, route intraperitoneal; settings: in vivo; how it was run: as §2
# [12] = system: Mus musculus; test: Neurotoxicity in Kunming mouse assessed as minimum motor impairment at 100 mg/kg, ip after 4 hrs by rotarod test; type: toxicity, organism-based; design: dose 100 mg/kg, route intraperitoneal; settings: in vivo; how it was run: as §2
# [13] = system: Mus musculus; test: Neurotoxicity in Kunming mouse assessed as minimum motor impairment at 300 mg/kg, ip after 4 hrs by rotarod test; type: toxicity, organism-based; design: dose 300 mg/kg, route intraperitoneal; settings: in vivo; how it was run: as §2
# [14] = system: Rattus norvegicus; test: Anticonvulsant activity in Kunming rat assessed as protection against maximal electroshock-induced seizures at 30 mg/kg, po after 0.25 hrs; type: functional
# How it was run: (§3)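 Male Kunming rats (250 ± 5.0 g) were dosed orally at 30 mg/kg, four rats per compound. Seizures were induced by a 150-mA corneal current for 0.2 s at 0.25, 0.5, 1, 2 and 4 h after dosing. Readout was the number of rats out of four protected against hindlimb tonic extension.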
# [15] = system: Rattus norvegicus; test: Anticonvulsant activity in Kunming rat assessed as protection against maximal electroshock-induced seizures at 30 mg/kg, po after 0.5 hrs; type: functional; how it was run: as §3
# [16] = system: Rattus norvegicus; test: Anticonvulsant activity in Kunming rat assessed as protection against maximal electroshock-induced seizures at 30 mg/kg, po after 1 hr; type: functional; how it was run: as §3
# [17] = system: Rattus norvegicus; test: Anticonvulsant activity in Kunming rat assessed as protection against maximal electroshock-induced seizures at 30 mg/kg, po after 2 hrs; type: functional; how it was run: as §3
# [18] = system: Rattus norvegicus; test: Anticonvulsant activity in Kunming rat assessed as protection against maximal electroshock-induced seizures at 30 mg/kg, po after 4 hrs; type: functional; how it was run: as §3
# [19] = system: Rattus norvegicus; test: Neurotoxicity in Kunming rat assessed as minimum motor impairment at 30 mg/kg, po after 0.25 hrs by rotarod test; type: toxicity, organism-based; design: dose 30 mg/kg, route oral; settings: in vivo
# How it was run: (§4)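 Rotorod neurotoxicity in male Kunming rats (250 ± 5.0 g) given 30 mg/kg po, four rats per compound. Motor impairment was assessed at 0.25, 0.5, 1, 2 and 4 h after oral administration.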
# [20] = system: Rattus norvegicus; test: Neurotoxicity in Kunming rat assessed as minimum motor impairment at 30 mg/kg, po after 0.5 hrs by rotarod test; type: functional, organism-based; design: dose 30 mg/kg; how it was run: as §4
# [21] = system: Rattus norvegicus; test: Neurotoxicity in Kunming rat assessed as minimum motor impairment at 30 mg/kg, po after 1 hr by rotarod test; type: functional, organism-based; design: dose 30 mg/kg; how it was run: as §4
# [22] = system: Rattus norvegicus; test: Neurotoxicity in Kunming rat assessed as minimum motor impairment at 30 mg/kg, po after 2 hrs by rotarod test; type: functional, organism-based; design: dose 30 mg/kg; how it was run: as §4
# [23] = system: Rattus norvegicus; test: Neurotoxicity in Kunming rat assessed as minimum motor impairment at 30 mg/kg, po after 4 hrs by rotarod test; type: functional, organism-based; design: dose 30 mg/kg; how it was run: as §4
# [24] = system: Rattus norvegicus; test: Anticonvulsant activity in Kunming rat assessed as protection against subcutaneous pentylenetetrazole-induced seizures at 30 mg/kg, po after 1 hr; type: functional
# [25] = system: Mus musculus; test: Anticonvulsant activity in Kunming mouse assessed as protection against maximal electroshock-induced seizures at 300 mg/kg, ip after 0.5 hrs; type: functional, organism-based; design: dose 300 mg/kg
# [26] = system: Mus musculus; test: Anticonvulsant activity in Kunming mouse assessed as protection against maximal electroshock-induced seizures at 30 mg/kg, ip after 4 hrs; type: functional, organism-based; design: dose 30 mg/kg
# [27] = system: Mus musculus; test: Anticonvulsant activity in Kunming mouse assessed as protection against subcutaneous pentylenetetrazole-induced seizures at 100 mg/kg, ip after 4 hrs; type: functional, organism-based; design: dose 100 mg/kg; how it was run: as §1
# [28] = system: Mus musculus; test: Anticonvulsant activity in Kunming mouse assessed as protection against subcutaneous pentylenetetrazole-induced seizures at 300 mg/kg, ip after 4 hrs; type: functional, organism-based; design: dose 300 mg/kg; how it was run: as §1
SMILES,Activity [1],Activity [2],Activity [3],Activity [4],Activity [5],Activity [6],Activity [7],Activity [8],Activity [9],Activity [10],Activity [11],Activity [12],Activity [13],Activity [14],Activity [15],Activity [16],Activity [17],Activity [25],Activity [26],Activity [27],also measured
CN1C(=O)NC2(CC2c2ccc(F)cc2)C1=O (configuration not stated),Active,Active,Active,Active,Active,Active,inactive,Non-toxic,Non-toxic,Non-toxic,Non-toxic,Non-toxic,Non-toxic,inactive,25%,inactive,25%,,,,Activity [18]: inactive; Activity [19]: Non-toxic; Activity [20]: Not toxic; Activity [21]: Not toxic; Activity [22]: Not toxic; Activity [23]: Not toxic; Activity [24]: 25%
CN1C(=O)NC2(CC2c2ccccc2Cl)C1=O (configuration not stated),inactive,inactive,inactive,inactive,inactive,inactive,inactive,Non-toxic,,Toxic,Non-toxic,Non-toxic,Toxic,,,,,Active,inactive,inactive,Activity [28]: inactive
CCC(CC)C1CC12NC(=O)N(C)C2=O (configuration not stated),inactive,inactive,,inactive,inactive,inactive,inactive,Non-toxic,Non-toxic,Non-toxic,Non-toxic,Non-toxic,Non-toxic,,,,,Active,inactive,inactive,
CCC1CC12NC(=O)N(C)C2=O (configuration not stated),inactive,inactive,Active,inactive,inactive,inactive,inactive,Non-toxic,Non-toxic,Non-toxic,Non-toxic,Non-toxic,,,,,,Active,inactive,inactive,
CN1C(=O)NC2(CC2c2ccccc2)C1=O (configuration not stated),Active,,,inactive,inactive,inactive,inactive,Non-toxic,Non-toxic,Toxic,Non-toxic,Non-toxic,,inactive,25%,inactive,inactive,,,inactive,Activity [28]: inactive; Activity [18]: inactive; Activity [19]: Non-toxic; Activity [20]: Not toxic; Activity [21]: Not toxic; Activity [22]: Not toxic; Activity [23]: Not toxic
